Laboratory results from ChEMBL document CHEMBL1275556, “High prevalence of plasmid-mediated quinolone resistance genes qnr and aac(6')-Ib-cr in clinical isolates of Enterobacteriaceae from nine teaching hospitals in China” (2008).
In brackets after ≈: the same amount, converted by molar mass.

Assays:
Escherichia coli [1] = assay: Antimicrobial activity against aac(6')-Ib-cr-negative Escherichia coli PU12T harboring wild-type GyrA, GyrB, ParC and qnrS genes by agar dilution method; type: functional
Outline: (§1)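 MICs were determined by the CLSI agar dilution method (M7-A7) and interpreted against CLSI M100-S17 breakpoints.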

Citrobacter freundii [2] = assay: Antimicrobial activity against aac(6')-Ib-cr-positive Citrobacter freundii PU55 harboring GyrA T83I, ParC S80I mutant, wild-type GyrB, qnrA genes by agar dilution method; type: functional; outline: as §1
Citrobacter freundii [3] = assay: Antimicrobial activity against aac(6')-Ib-cr-positive Citrobacter freundii PU55T harboring wild-type GyrA, ParC, GyrB and qnrA genes by agar dilution method
Enterobacter cloacae [4] = assay: Antimicrobial activity against aac(6')-Ib-cr-negative Enterobacter cloacae SH39 harboring GyrA S83I, ParC S80I mutant, wild-type GyrB and qnrA genes by agar dilution method; type: functional
Enterobacter cloacae [5] = assay: Antimicrobial activity against aac(6')-Ib-cr-negative Enterobacter cloacae SH39T harboring qnrA gene by agar dilution method; type: functional
Klebsiella pneumoniae [6] = assay: Antimicrobial activity against aac(6')-Ib-cr-negative Klebsiella pneumoniae SY22 harboring GyrA S83I, ParC S80I mutant, wild-type GyrB and qnrS genes by agar dilution method; type: functional; outline: as §1
Klebsiella pneumoniae [7] = assay: Antimicrobial activity against aac(6')-Ib-cr-negative Klebsiella pneumoniae SY22T harboring qnrS gene by agar dilution method; type: functional; outline: as §1
Klebsiella pneumoniae [8] = assay: Antimicrobial activity against aac(6')-Ib-cr-positive Klebsiella pneumoniae SY26 harboring GyrA S83I, ParC S80I mutant, wild-type GyrB and qnrB genes by agar dilution method; type: functional
Outline: (§2)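 MICs were determined on clinical isolates by CLSI agar dilution (M7-A7) and interpreted against CLSI M100-S17 breakpoints.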

Klebsiella pneumoniae [9] = assay: Antimicrobial activity against aac(6')-Ib-cr-positive Klebsiella pneumoniae SY26T harboring wild-type GyrA, ParC, GyrB and qnrB genes by agar dilution method; type: functional
Outline: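 Transconjugants were made by conjugating a qnr/aac(6')-Ib-cr donor with azide-resistant E. coli J53. MICs were read by CLSI agar dilution (M7-A7) and interpreted per M100-S17.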

Citrobacter freundii [10] = assay: Antimicrobial activity against aac(6')-Ib-cr-positive Citrobacter freundii TJ15 harboring GyrA T83I, ParC S80I mutant, wild-type GyrB, qnrB genes by agar dilution method; type: functional; outline: as §1
Citrobacter freundii [11] = assay: Antimicrobial activity against aac(6')-Ib-cr-positive Citrobacter freundii TJ15T harboring wild-type GyrA, ParC, GyrB genes by agar dilution method; type: functional; outline: as §1
Enterobacter cloacae [12] = assay: Antimicrobial activity against aac(6')-Ib-cr-negative Enterobacter cloacae WH42 harboring wild-type GyrA, ParC, GyrB and qnrA genes by agar dilution method; type: functional
Enterobacter cloacae [13] = assay: Antimicrobial activity against aac(6')-Ib-cr-negative Enterobacter cloacae WH42T harboring qnrA gene by agar dilution method; type: functional
Klebsiella pneumoniae [14] = assay: Antimicrobial activity against aac(6')-Ib-cr-positive Klebsiella pneumoniae WH99 harboring wild-type GyrA, ParC, GyrB and qnrB genes by agar dilution method; type: functional; outline: as §2
Klebsiella pneumoniae [15] = assay: Antimicrobial activity against aac(6')-Ib-cr-positive Klebsiella pneumoniae WH99T harboring qnrB gene by agar dilution method; type: functional
Outline: (§3)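 Transconjugants were made by conjugating a qnr/aac(6')-Ib-cr donor with azide-resistant E. coli J53. Selection used Trypticase soy agar with sodium azide 150 µg/ml and sulfamethoxazole 180 µg/ml. […] MICs were read by CLSI agar dilution (M7-A7) and interpreted per M100-S17.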

Escherichia coli [16] = assay: Antimicrobial activity against Escherichia coli J53 harboring wild-type GyrA, ParC, GyrB genes by agar dilution method
Escherichia coli [17] = assay: Antimicrobial activity against aac(6')-Ib-cr-negative Escherichia coli PU12 harboring GyrA S83L mutant, wild-type GyrB, ParC and qnrS genes by agar dilution method; type: functional; outline: as §1
Escherichia coli [18] = assay: Antimicrobial activity against aac(6')-Ib-cr-positive Escherichia coli FJ3 harboring GyrA S83L, ParC S80R mutant, wild-type GyrB and qnrB genes by agar dilution method; type: functional; outline: as §1
Escherichia coli [19] = assay: Antimicrobial activity against aac(6')-Ib-cr-positive Escherichia coli FJ3T harboring wild-type GyrA, ParC, GyrB and qnrB genes by agar dilution method
Enterobacter cloacae [20] = assay: Antimicrobial activity against aac(6')-Ib-cr-negative Enterobacter cloacae FJ61 harboring GyrA S83I, GyrA D87A, ParC S80I mutant, wild-type GyrB and qnrS genes by agar dilution method; type: functional
Enterobacter cloacae [21] = assay: Antimicrobial activity against aac(6')-Ib-cr-negative Enterobacter cloacae FJ61T harboring qnrS gene by agar dilution method; type: functional
Enterobacter cloacae [22] = assay: Antimicrobial activity against aac(6')-Ib-cr-positive Enterobacter cloacae FJ63 harboring GyrA S83I, GyrA D87A, ParC S80I mutant, wild-type GyrB and qnrS genes by agar dilution method; type: functional
Enterobacter cloacae [23] = assay: Antimicrobial activity against aac(6')-Ib-cr-positive Enterobacter cloacae FJ63T harboring qnrS gene by agar dilution method; type: functional
Enterobacter cloacae [24] = assay: Antimicrobial activity against aac(6')-Ib-cr-negative Enterobacter cloacae FJ67 harboring […] and qnrS genes by agar dilution method; type: functional
Enterobacter cloacae [25] = assay: Antimicrobial activity against aac(6')-Ib-cr-negative Enterobacter cloacae FJ67T harboring qnrS gene by agar dilution method; type: functional
Klebsiella pneumoniae [26] = assay: Antimicrobial activity against aac(6')-Ib-cr-positive Klebsiella pneumoniae GZ40 harboring GyrA S83I, ParC S80I mutant, wild-type GyrB and qnrB genes by agar dilution method; type: functional; outline: as §1
Klebsiella pneumoniae [27] = assay: Antimicrobial activity against aac(6')-Ib-cr-positive Klebsiella pneumoniae GZ40T harboring qnrB gene by agar dilution method
Enterobacter cloacae [28] = assay: Antimicrobial activity against aac(6')-Ib-cr-negative Enterobacter cloacae GZ47 harboring qnrB and qnrS genes by agar dilution method; type: functional
Enterobacter cloacae [29] = assay: Antimicrobial activity against aac(6')-Ib-cr-negative Enterobacter cloacae GZ47T harboring qnrB gene by agar dilution method; type: functional
Enterobacter cloacae [30] = assay: Antimicrobial activity against aac(6')-Ib-cr-negative Enterobacter cloacae GZ51 harboring qnrA gene by agar dilution method; type: functional
Enterobacter cloacae [31] = assay: Antimicrobial activity against aac(6')-Ib-cr-negative Enterobacter cloacae GZ51T harboring qnrA gene by agar dilution method; type: functional
Citrobacter freundii [32] = assay: Antimicrobial activity against aac(6')-Ib-cr-positive Citrobacter freundii JN1 harboring GyrA T83I, ParC S80I mutant, wild-type GyrB and qnrA genes by agar dilution method; type: functional; outline: as §1
Citrobacter freundii [33] = assay: Antimicrobial activity against aac(6')-Ib-cr-positive Citrobacter freundii JN1T by agar dilution method; type: functional; outline: as §1
Klebsiella pneumoniae [34] = assay: Antimicrobial activity against aac(6')-Ib-cr-positive Klebsiella pneumoniae JN132 harboring GyrA S83I, ParC S80I mutant, wild-type GyrB and qnrB genes by agar dilution method; type: functional; outline: as §2
Klebsiella pneumoniae [35] = assay: Antimicrobial activity against aac(6')-Ib-cr-positive Klebsiella pneumoniae JN132T harboring qnrB gene by agar dilution method; type: functional; outline: as §3
Klebsiella pneumoniae [36] = assay: Antimicrobial activity against aac(6')-Ib-cr-positive Klebsiella pneumoniae JN41 harboring GyrA S83I, ParC S80I mutant, wild-type GyrB and qnrB genes by agar dilution method; type: functional; outline: as §2
Klebsiella pneumoniae [37] = assay: Antimicrobial activity against aac(6')-Ib-cr-positive Klebsiella pneumoniae JN41T harboring qnrB gene by agar dilution method; type: functional; outline: as §3
Citrobacter freundii [38] = assay: Antimicrobial activity against aac(6')-Ib-cr-negative Citrobacter freundii JN64 harboring GyrA T83I, wild-type ParC, GyrB and qnrA genes by agar dilution method; type: functional; outline: as §1
Citrobacter freundii [39] = assay: Antimicrobial activity against aac(6')-Ib-cr-negative Citrobacter freundii JN64T harboring qnrA gene by agar dilution method; type: functional; outline: as §1
Citrobacter freundii [40] = assay: Antimicrobial activity against aac(6')-Ib-cr-positive Citrobacter freundii JS33 harboring GyrA T83I mutant, wild-type ParC, GyrB, qnrA and qnrB genes by agar dilution method; type: functional; outline: as §1
Citrobacter freundii [41] = assay: Antimicrobial activity against aac(6')-Ib-cr-positive Citrobacter freundii JS33T harboring qnrA gene by agar dilution method; type: functional; outline: as §1

C[C@@H](O)[C@H]1C(=O)N2C(C(=O)O)=C(S[C@@H]3CN[C@H](C(=O)N(C)C)C3)[C@H](C)[C@H]12 [MEROPENEM]
MIC (Escherichia coli [1]): 0.016 µg/mL (≈ 0.0417 µM)
MIC (Citrobacter freundii [2]): 0.25 µg/mL (≈ 0.652 µM)
MIC (Citrobacter freundii [3]): 0.016 µg/mL (≈ 0.0417 µM)
MIC (Enterobacter cloacae [4]): 0.125 µg/mL (≈ 0.326 µM)
MIC (Enterobacter cloacae [5]): 0.016 µg/mL (≈ 0.0417 µM)
MIC (Klebsiella pneumoniae [6]): 0.016 µg/mL (≈ 0.0417 µM)
MIC (Klebsiella pneumoniae [7]): 0.016 µg/mL (≈ 0.0417 µM)
MIC (Klebsiella pneumoniae [8]): 0.125 µg/mL (≈ 0.326 µM)
MIC (Klebsiella pneumoniae [9]): 0.016 µg/mL (≈ 0.0417 µM)
MIC (Citrobacter freundii [10]): 0.032 µg/mL (≈ 0.0834 µM)
MIC (Citrobacter freundii [11]): 0.016 µg/mL (≈ 0.0417 µM)
MIC (Enterobacter cloacae [12]): 0.125 µg/mL (≈ 0.326 µM)
MIC (Enterobacter cloacae [13]): 0.016 µg/mL (≈ 0.0417 µM)
MIC (Klebsiella pneumoniae [14]): 0.032 µg/mL (≈ 0.0834 µM)
MIC (Klebsiella pneumoniae [15]): 0.016 µg/mL (≈ 0.0417 µM)
MIC (Escherichia coli [16]): 0.016 µg/mL (≈ 0.0417 µM)
MIC (Escherichia coli [17]): 0.016 µg/mL (≈ 0.0417 µM)
MIC (Escherichia coli [18]): 0.032 µg/mL (≈ 0.0834 µM)
MIC (Escherichia coli [19]): 0.032 µg/mL (≈ 0.0834 µM)
MIC (Enterobacter cloacae [20]): 0.25 µg/mL (≈ 0.652 µM)
MIC (Enterobacter cloacae [21]): 0.016 µg/mL (≈ 0.0417 µM)
MIC (Enterobacter cloacae [22]): 1 µg/mL (≈ 2.61 µM)
MIC (Enterobacter cloacae [23]): 0.064 µg/mL (≈ 0.167 µM)
MIC (Enterobacter cloacae [24]): 0.032 µg/mL (≈ 0.0834 µM)
MIC (Enterobacter cloacae [25]): 0.032 µg/mL (≈ 0.0834 µM)
MIC (Klebsiella pneumoniae [26]): 0.125 µg/mL (≈ 0.326 µM)
MIC (Klebsiella pneumoniae [27]): 0.016 µg/mL (≈ 0.0417 µM)
MIC (Enterobacter cloacae [28]): 0.032 µg/mL (≈ 0.0834 µM)
MIC (Enterobacter cloacae [29]): 0.016 µg/mL (≈ 0.0417 µM)
MIC (Enterobacter cloacae [30]): 0.064 µg/mL (≈ 0.167 µM)
MIC (Enterobacter cloacae [31]): 0.016 µg/mL (≈ 0.0417 µM)
MIC (Citrobacter freundii [32]): 0.125 µg/mL (≈ 0.326 µM)
MIC (Citrobacter freundii [33]): 0.016 µg/mL (≈ 0.0417 µM)
MIC (Klebsiella pneumoniae [34]): 0.032 µg/mL (≈ 0.0834 µM)
MIC (Klebsiella pneumoniae [35]): 0.032 µg/mL (≈ 0.0834 µM)
MIC (Klebsiella pneumoniae [36]): 0.032 µg/mL (≈ 0.0834 µM)
MIC (Klebsiella pneumoniae [37]): 0.016 µg/mL (≈ 0.0417 µM)
MIC (Citrobacter freundii [38]): 0.25 µg/mL (≈ 0.652 µM)
MIC (Citrobacter freundii [39]): 0.016 µg/mL (≈ 0.0417 µM)
MIC (Citrobacter freundii [40]): 0.125 µg/mL (≈ 0.326 µM)
MIC (Citrobacter freundii [41]): 0.032 µg/mL (≈ 0.0834 µM)
